The results in this text go back to ChEMBL document CHEMBL3352559, “Synthesis and pharmacological investigation of aralkyl diamine derivatives as potential triple reuptake inhibitors” (Eur J Med Chem, 2014).

A short description of data set [1]: Drug uptake in Sprague-Dawley rat plasma at 0.5 mg/kg iv after 0.25 hrs. The class given is ADME, organism-based. Also on record: dose 0.5 mg/kg, route intravenous. The procedure, abridged: (§1)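 Male SD rats, fasted overnight until 6 h post-dose; single 0.5 mg/kg femoral-vein injection; blood drawn into heparin at 5, 15, 30 min, 1, 2 and 4 h; plasma stored at -40 °C; drug levels by LC/MS/MS; noncompartmental parameters.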

Data set [2] addresses L-type calcium channel, verapamil binding site (Homo sapiens, UniProt O60840+Q01668+Q13698+Q13936). The data set can be described thus: Inhibition of human L-type calcium channel verapamil binding site at 10 uM by [3H]D88 binding assay relative to control. The procedure, abridged: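 Outsourced CNS receptor panel (55 binding assays); compound tested at 10 μM in primary radioligand binding; specific binding inhibition expressed relative to control, with >50% inhibition taken as a significant effect.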

The nature of data set [3]: Ratio of drug level in Sprague-Dawley rat brain to plasma at 0.5 mg/kg iv after 4 hrs. Also on record: dose 0.5 mg/kg, route intravenous. The conditions noted are these: read-out: BPR. The class given is ADME, organism-based.
Data set [4] is described as follows: Acute toxicity in KM mouse assessed as survival at 900 mg/kg, po up to 14 days (reference value: 100%). The class given is organism-based. Also on record: dose 900 mg/kg, route oral. The settings on record: in vivo.
Data set [5] can be described thus: Cmax in Sprague-Dawley rat at 2 mg/kg, po. In kind it is ADME, organism-based. Also on record: dose 2 mg/kg, route oral. The settings on record: in vivo. The procedure, abridged: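 Male SD rats, fasted overnight until 6 h post-dose. PO group received single 2 mg/kg with heparinized blood sampled at 5, 15, 30 min, 1, 2, 4, 8, 24 h. IV group received single 0.5 mg/kg via femoral vein with sampling at 5, 15, 30 min, 1, 2, 4 h. Plasma stored at -40 °C, quantified by LC/MS/MS; 24 rats per group.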

Data set [6] deals with Cannabinoid receptor 1 (Homo sapiens) (UniProt P21554). The data set can be described thus: Displacement of [3H]-CP55940 from human CB1 receptor at 10 uM relative to control. The procedure, abridged: (§2)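 Outsourced CNS panel of 55 receptor binding assays run by Cerep. Compound tested at 10 μM, the default primary-binding concentration, with inhibition expressed relative to control. Inhibition above 50% taken as a significant effect.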

A short description of data set [7]: Drug uptake in Sprague-Dawley rat plasma at 0.5 mg/kg iv after 0.50 hrs. Also on record: dose 0.5 mg/kg, route intravenous. In kind it is ADME, organism-based. The procedure, abridged:
as §1

Data set [8] concerns the target Beta-1 adrenergic receptor (Homo sapiens) (UniProt P08588). The experiment in a line: Displacement of [3H]CGP-12177 from human beta1-adrenergic receptor at 10 uM relative to control. The method in brief:
as §2

Another data set relates to Salmonella typhimurium. The data set can be described thus: Mutagenic activity in Salmonella typhimurium TA98 assessed as number of reversion mutation at 1000 ug/plate. The settings on record: salmonella enterica subsp. enterica serovar typhimurium. The class given is toxicity, organism-based. The procedure, abridged: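 Ames reversion test in Salmonella typhimurium TA98 and TA100, with and without rat liver S9 metabolic activation. Compound was dissolved in DMSO and added at 3–5000 μg/plate. Each dose, vehicle and positive control was plated in triplicate, and revertant colonies were counted.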

The target of data set [9] is Sodium-dependent dopamine transporter (Homo sapiens, UniProt Q01959). The experiment in a line: Inhibition of [3H]-DA uptake in human dopamine transporter expressed in HEK293 cells by scintillation counting. In kind it is cell-based.
Sodium-dependent dopamine transporter, sequence (Q01959 whole entry): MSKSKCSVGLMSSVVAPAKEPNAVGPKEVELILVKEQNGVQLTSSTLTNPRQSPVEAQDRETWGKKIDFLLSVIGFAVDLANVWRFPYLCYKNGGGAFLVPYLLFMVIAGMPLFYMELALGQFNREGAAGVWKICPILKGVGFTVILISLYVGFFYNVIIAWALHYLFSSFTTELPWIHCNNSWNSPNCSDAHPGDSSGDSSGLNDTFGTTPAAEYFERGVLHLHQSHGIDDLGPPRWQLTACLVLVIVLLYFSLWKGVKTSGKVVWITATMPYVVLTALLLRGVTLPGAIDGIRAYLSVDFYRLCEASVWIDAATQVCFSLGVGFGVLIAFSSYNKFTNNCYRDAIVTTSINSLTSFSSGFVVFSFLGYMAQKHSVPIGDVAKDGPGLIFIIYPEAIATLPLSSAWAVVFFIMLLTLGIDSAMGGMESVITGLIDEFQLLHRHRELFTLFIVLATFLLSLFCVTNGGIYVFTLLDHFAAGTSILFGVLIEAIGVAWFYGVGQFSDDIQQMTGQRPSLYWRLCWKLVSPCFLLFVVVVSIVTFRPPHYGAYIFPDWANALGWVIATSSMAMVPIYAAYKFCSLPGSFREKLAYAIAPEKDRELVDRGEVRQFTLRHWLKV

Beta-1 adrenergic receptor (Homo sapiens), sequence (P08588 whole entry, looked up): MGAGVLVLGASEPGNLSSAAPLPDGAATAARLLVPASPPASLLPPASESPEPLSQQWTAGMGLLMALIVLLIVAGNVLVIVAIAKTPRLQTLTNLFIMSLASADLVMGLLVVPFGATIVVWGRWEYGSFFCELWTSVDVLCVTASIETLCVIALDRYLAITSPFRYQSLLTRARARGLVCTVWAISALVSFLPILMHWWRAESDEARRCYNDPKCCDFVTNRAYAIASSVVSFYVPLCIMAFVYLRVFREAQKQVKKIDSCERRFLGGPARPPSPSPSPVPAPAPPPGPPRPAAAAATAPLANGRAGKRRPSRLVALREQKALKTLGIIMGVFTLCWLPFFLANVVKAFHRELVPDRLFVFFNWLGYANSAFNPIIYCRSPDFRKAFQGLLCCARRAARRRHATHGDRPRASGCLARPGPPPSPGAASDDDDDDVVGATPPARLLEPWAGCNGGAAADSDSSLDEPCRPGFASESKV
Cannabinoid receptor 1 (Homo sapiens), sequence (P21554 whole entry): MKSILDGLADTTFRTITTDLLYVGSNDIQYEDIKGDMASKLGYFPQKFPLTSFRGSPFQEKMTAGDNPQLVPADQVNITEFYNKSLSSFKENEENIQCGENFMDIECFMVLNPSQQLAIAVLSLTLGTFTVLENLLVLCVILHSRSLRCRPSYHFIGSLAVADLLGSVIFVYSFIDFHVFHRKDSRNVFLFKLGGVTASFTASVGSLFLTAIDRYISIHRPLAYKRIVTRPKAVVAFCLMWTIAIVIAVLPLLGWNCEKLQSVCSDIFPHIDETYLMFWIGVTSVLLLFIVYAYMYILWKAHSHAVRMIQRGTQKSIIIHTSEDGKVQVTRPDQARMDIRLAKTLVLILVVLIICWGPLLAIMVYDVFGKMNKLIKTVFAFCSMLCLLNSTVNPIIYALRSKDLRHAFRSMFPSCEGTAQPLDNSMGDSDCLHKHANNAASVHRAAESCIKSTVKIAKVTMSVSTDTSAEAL

As usually defined, the inhibition is the relative decrease from the control value, in per cent. Broadly, the Cmax is the highest concentration seen after dosing. The IC50 is the concentration at which inhibition is half-maximal. A low value points to inhibition by little substance. In turn, `CN(C)CCC(c1ccc(Cl)c(Cl)c1)N1CCOCC1` (stereo not given) showed a concentration at 0.25 h in data set [1] of 42 ng/mL. In addition, the inhibition at 10 µM in data set [2] amounted to 41.8%. Besides, in data set [3], the Kp at 4 h was determined as 11.4. Moreover, the survival at 336 h in [4] is 40%. The molecule also showed a Cmax in data set [5] of 26.8 ng/mL. For the same molecule, the inhibition in data set [6] is -6.2%; in data set [8], 11%. The molecule also gave a concentration at 0.5 h in [7] of 44.5 ng/mL. The Activity in the data set on Salmonella typhimurium was determined as 31. In addition, half-maximal inhibition in data set [9] (IC50) required 247 nM.
